In one data set the test system is MDA-MB-231. The data set can be described thus: Antiproliferative activity against estrogen-negative human MDA-MB-231 cells after 96 hrs by WST1 assay. The format is functional. The settings on record: MDA-MB-231, 96 h. A digest of the protocol: (§1)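 Cells were grown in RPMI-1640 with 10% FBS at 37 °C in 5% CO2, then seeded at 5000 cells/well. They were exposed to compound at 10^-9–10^-4 M or vehicle for 96 h. Live cells were read by WST-1 and expressed as percent of mean control, from which GI50 was calculated. Runs were done in triplicate.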
A general note: Formazan colour is commonly taken as a measure of viable cells.

A further data set deals with OVCAR-3. Kind of data set: Growth inhibition of human OVCAR3 cells. The format is functional.
A further data set concerns SN12C. Kind of data set: Growth inhibition of human SN12C cells. In kind it is functional.
Data set [1] in a line: Toxicity in ip dosed athymic nude mouse administered as single dose. The format is organism-based. The following applies: in vivo. A digest of the protocol: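 Preliminary toxicology run at the NCI in female athymic nude mice. Each mouse received a single ip dose, at doses up to 400 mg/kg. The compound was formulated in 10% DMSO in saline/Tween 80.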
A short description of data set [2]: Growth inhibition of human NCI60 cells. In kind it is functional.
A further data set has as its system UACC-62. Kind of data set: Growth inhibition of human UACC62 cells. In kind it is functional.
In a further data set the test system is SF-539. Kind of data set: Growth inhibition of human SF539 cells. The format is functional.
The next data set concerns HCT-116. The data set can be described thus: Growth inhibition of human HCT116 cells. In kind it is functional.
For another data set, the system named is DU-145. Kind of data set: Antiproliferative activity against human DU145 cells after 96 hrs by WST1 assay. The format is functional. The settings on record: DU-145, 96 h. A digest of the protocol:
as §1

For a further data set, the system named is HOP-62. The data set can be described thus: Growth inhibition of human HOP62 cells. In kind it is functional.
The subject of the next data set is MCF7. Kind of data set: Antiproliferative activity against estrogen-positive human MCF7 cells. The format is functional.
The test system of data set [3] is Mus musculus. Kind of data set: Antiangiogenic activity in Matrigel plug implanted C57BL/6J mouse assessed as inhibition of bFGF-induced angiogenesis at 10 mg/kg, po administered 24 hrs after implantation for 4 days measured by FITC-conjugated dextran staining based fluorimetry. The format is functional, organism-based. The arrangement: dose 10 mg/kg. A digest of the protocol: (§2)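 Female C57BL/6J mice (6–8 weeks) were injected subcutaneously in the flanks with 0.5 mL ice-cold Matrigel plus 500 ng bFGF. Oral dosing in vehicle (10% THF, 90% PG) ran daily for 4 days, starting 24 h after Matrigel. Groups had five mice. FITC-dextran (0.1 mL of 0.25 mg/mL) was given iv and mice killed 20 min later. Plugs were digested in Dispase 16 h at 37 °C, and supernatant fluorescence read at ex 480/em 520 nm against a FITC-dextran standard curve.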

The subject of data set [4] is Mus musculus. Kind of data set: Antiangiogenic activity in Matrigel plug implanted C57BL/6J mouse assessed as inhibition of bFGF-induced angiogenesis at 20 mg/kg, po administered 24 hrs after implantation for 4 days measured by FITC-conjugated dextran staining based fluorimetry. In kind it is functional, organism-based. The arrangement: dose 20 mg/kg. The gist of the method:
as §2

What is called GI50 is the concentration at which growth is held to half of that of the control.

Activity calls are given as the source filed them. The rule behind the calls is not given here.

As for `CCc1cc2c(cc1OS(N)(=O)=O)CC[C@@H]1[C@@H]2CC[C@]2(C)[C@@H](CO)CC[C@@H]12`, the GI50 was 0.11 µM with MDA-MB-231; < 0.01 µM in the data set on OVCAR-3; < 0.01 µM in the data set with SN12C; 0.018 µM in data set [2]; < 0.01 µM in the data set with UACC-62; < 0.01 µM in the data set with SF-539. Further, the results for the concentration for 50% growth inhibition (GI50) in the data set with HCT-116, with DU-145 and in the data set on HOP-62 were < 0.01 µM, 0.1 µM and < 0.01 µM, respectively. Further, the MTD in [1] was found to be 400 mg/kg.

For the molecule `CCc1cc2c(cc1OS(N)(=O)=O)CC[C@@H]1[C@@H]2CC[C@]2(C)[C@@H](C(C)=O)CC[C@@H]12`, the GI50 in the data set on MCF7 is 0.026 µM; in the data set with MDA-MB-231, 0.019 µM; in the data set on OVCAR-3, < 0.01 µM; in the data set with SN12C, < 0.01 µM; in data set [2], 0.015 µM; in the data set on UACC-62 it was < 0.01 µM. For the same molecule, the GI50 in the data set on SF-539 was < 0.01 µM; in the data set on HCT-116, < 0.01 µM; in the data set with DU-145, 0.062 µM; with HOP-62 it was < 0.01 µM. In addition, the outcome in the data set on Mus musculus [3] and with Mus musculus [4] was Active.

The values above are taken from ChEMBL document CHEMBL1811760, “Structure-activity relationships of C-17-substituted estratriene-3-O-sulfamates as anticancer agents” (J Med Chem, 2011).
